Key:
[1] = tested on: bleomycin-induced dermal fibrosis; settings: mice, 14 days of IP dosing, 100 mg/kg bid; cited from earlier work
ACTA2 expression = assay: ACTA2 mRNA expression; type: cell-based; settings: Homo sapiens, Fibroblast, 24 h, read-out: ACTA2 (%ctrl), inhibition of ACTA2 expression (percent control), TGF-β-stimulated human dermal fibroblasts, 10 μM, 24 hrs, mean of n=3
[2] = tested on: conjunctival fibrosis (scar tissue formation); settings: preclinical model of conjunctival fibrosis; ref 18 (Yu-Wai-Man et al); cited from earlier work
[3] = Stability to incubation with mouse liver microsomes; type: in vitro ADME; settings: relative to 1
[4] = tested on: bleomycin-induced dermal fibrosis; assay: Bleomycin-induced dermal fibrosis in mice; type: in vivo; settings: PO 50 mg/kg qd, 14 days, vs bleomycin treatment alone
Summary of the method: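 Three groups of mice (n=8) were treated daily for 14 days. Controls received intracutaneous PBS. The bleomycin group received intracutaneous bleomycin with concurrent oral gavage of vehicle. The treated group received intracutaneous bleomycin with concurrent oral gavage of test compound at 50 mg/kg. Read-outs were dermal thickness and hydroxyproline content, each compared with bleomycin alone.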

[5] = tested on: Rho/MRTF/SRF pathway (SRE.L promoter luciferase reporter); assay: Inhibition of Gα12-stimulated SRE.Luciferase activity in HEK293T cells; type: cell-based
Summary of the method: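 HEK293T cells were transfected with a luciferase reporter driven by the MRTF-selective SRE.L promoter. Reporter activity was Gα12-stimulated, and inhibition of luciferase signal by test compound was measured. Values are means of n ≥ 3.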

Q: With `O=C(Nc1ccc(Cl)cc1)C1CCCN(C(=O)c2cccc(-c3ccco3)c2)C1` (centres unmarked) [Cmpd 1] as the compound, how does the “Effect on development of bleomycin-induced dermal fibrosis” value [1] read?
A: Its value is “can attenuate the development of bleomycin-induced dermal fibrosis”.

Q: What does the source list for `O=C(Nc1ccc(Cl)cc1)C1CN(C(=O)c2cccc(-c3ccco3)c2)CC(F)(F)C1` (centres unmarked) [Cmpd 8a]?
A: mrna remaining at 10 µM (ACTA2 expression): 9%; Effect on scar tissue formation [2]: prevent scar tissue formation; Lengthening of half-time in MLM (factor) [3]: three

Q: Which “Reduction of bleomycin-induced increase in dermal thickness” value [4] does the source give for `O=C(Nc1ccc(Cl)cc1)C1CN(C(=O)c2cccc(-c3ccncc3)c2)CC(F)(F)C1` (centres unmarked) [Cmpd 8f] here?
A: Its value is −55%.

Q: What about the “Reduction of bleomycin-induced increase in hydroxyproline content” value [4] of the same compound?
A: Its value is −62%.

Q: Which “Improvement of SRE.L potency” value ([5]; relative to 5-carbonyl/parent series) does the source give for `C=C1CC(C(=O)Nc2ccc(Cl)cc2)CN(C(=O)c2cccc(-c3ccco3)c2)C1` (centres unmarked) [Cmpd 23] here?
A: Its value is about 10 fold.

Q: For `CN(C(=O)C1CCCN(C(=O)c2cccc(-c3ccco3)c2)C1)c1ccc(Cl)cc1` (centres unmarked) [Cmpd 26], which “Reduction of SRE.L activity” value ([5]; relative to 1) is on record?
A: Its value is 10 fold.

Source: article PMC5395305 (Bioorganic & medicinal chemistry letters, 2017)
